From ChEMBL document CHEMBL2093137, “WHO-TDR NTD Screening”
Values after ≈ are worked out from the molar mass of the structure shown.

Legend:
[1] = WHO-TDR: Cytotoxicity; format: toxicity, cell-based; conditions: human, MRC5 cells
[2] = system: Trypanosoma brucei brucei; assay: WHO-TDR: Human African Trypanosomiasis (HAT); format: functional, organism-based; conditions: Squib-427
How it was run: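 Values are IC50 figures for antiparasitic potency. They come from a whole-organism screen of 10,000 diverse Life Chemicals compounds against bloodstream-form Trypanosoma brucei (Squib 427 strain).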

Brugia malayi [3] = assay: (§1) WHO-TDR: Lymphatic Filariasis; format: functional, organism-based;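 as to % Inhibition: tested at 10 µM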
How it was run: (§2)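 A diverse library of 10,000 compounds from Life Chemicals was screened against Brugia malayi microfilariae in a whole-organism assay. The library had been filtered for drug-likeness and reactive groups. Activity is given as percent inhibition and as IC50.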

Leishmania infantum = assay: WHO-TDR: Leishmaniasis; format: functional, organism-based, Mus musculus; conditions: Macrophage
How it was run: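 Values are IC50 figures for antiparasitic potency. They come from a whole-organism screen of a 10,000-compound diverse Life Chemicals library against Leishmania infantum MHOM/MA(BE)/67 amastigotes inside murine peritoneal macrophage host cells.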

Plasmodium falciparum K1 = assay: WHO-TDR: Malaria; format: functional, organism-based, Homo sapiens; conditions: Erythrocyte
How it was run: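 Values are IC50 figures for antiplasmodial potency. They come from a whole-organism screen of 10,000 diverse Life Chemicals compounds against Plasmodium falciparum K1 growing inside human red blood cells, run by previously published standard procedures.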

Schistosoma mansoni = assay: WHO-TDR: Schistosomiasis; format: functional; set-up: concentration or dose not given beside the values
How it was run: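 A diverse library of 10,000 compounds from Life Chemicals, filtered for drug-likeness and reactive groups, was screened against whole larval and/or adult Schistosoma mansoni worms of the Puerto Rican strain. Previously published standard procedures were followed, with a reference drug as positive control. Activity is given as percent inhibition and as IC50.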

Brugia malayi [4] = assay: as §1; format: functional; set-up: concentration or dose not given beside the values; how it was run: as §2
Brugia malayi [5] = assay: as §1; format: functional; set-up: concentration or dose not given beside the values; how it was run: as §2; remark: listed apart in the source
Onchocerca lienalis = assay: (§3) WHO-TDR: Onchocerciasis; format: functional; set-up: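 at 12.5 µM on microfilariae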
How it was run: (§4)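 A diverse library of 10,000 compounds from Life Chemicals, filtered for drug-likeness and reactive groups, was screened against whole microfilariae of Onchocerca ochengi or Onchocerca lienalis. These animal pathogens served as stand-ins for the human parasite. Activity is given as percent inhibition and as IC50.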

Trypanosoma cruzi = assay: WHO-TDR: Chagas disease; format: functional, organism-based, Homo sapiens; conditions: MRC5
How it was run: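 Following previously published standard procedures, with a reference drug as positive control, a whole-organism assay was run on Trypanosoma cruzi Tulahuen CL2 beta-galactosidase strain amastigotes inside MRC-5SV2 human lung fibroblast host cells. The 10,000 compounds tested formed a diverse Life Chemicals library filtered for drug-likeness and reactive groups. Results are expressed as IC50 for antiparasitic potency.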

Onchocerca ochengi = assay: as §3; format: functional; set-up: concentration or dose not given beside the values; how it was run: as §4;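 also: at 12.5 µM on microfilariae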

SMILES	IC50 [1] [µg/mL]	IC50 [2] [µg/mL]	IC50 (Brugia malayi [3]) [µM]	IC50 (Leishmania infantum) [µg/mL]	IC50 (Plasmodium falciparum K1) [µg/mL]	% Inhibition (Schistosoma mansoni) [%]	% Inhibition (Brugia malayi [4]) [%]	% Inhibition (Brugia malayi [5]) [%]	% Inhibition (Onchocerca lienalis) [%]	IC50 (Trypanosoma cruzi) [µg/mL]	% Inhibition (Onchocerca ochengi) [%]
CCN1CCc2c(sc(NC(=O)c3ccc(S(=O)(=O)N4CC5(C)CC4CC(C)(C)C5)cc3)c2C(N)=O)C1 (stereo not given)	3.41 (≈ 6.26 µM)	3.82 (≈ 7.01 µM)	3.54	5.29 (≈ 9.71 µM)	5.59 (≈ 10.3 µM)	0	0	100	6.7	3.2 (≈ 5.88 µM)	–
O=C(CCCSc1ccc(F)cc1)N1CCN(c2nc3ccc(Cl)cc3s2)CC1	> 13.5	> 13.5	3.54	4.37 (≈ 9.71 µM)	> 13.5	0	40	100	12.34	> 13.5	–
COc1ccc(-c2nnc(NC(=O)c3ccc(S(=O)(=O)N4CC(C)OC(C)C4)cc3)o2)c(OC)c1 (stereo not given)	> 15.1	> 15.1	3.22	4.88 (≈ 9.71 µM)	10.6 (≈ 21.1 µM)	0	25	100	66.7	4.91 (≈ 9.78 µM)	–
CCn1ccc(C(=O)Nc2nc(-c3cc(Cl)ccc3Cl)cs2)n1	> 11	3.52 (≈ 9.6 µM)	5.18	> 11	> 11	50	0	100	–	> 11	50
COC(=O)c1ccc(CSc2ccc(NC(=O)C(C)C)nn2)o1	> 10.1	> 10.1	6.15	> 10.1	> 10.1	0	0	100	–	> 10.1	0
COc1ccc(Cl)cc1NC(=O)CSc1nccn1-c1cccc(C)c1C	> 12.1	> 12.9	3.94	> 12.1	> 12.1	0	25	100	46.67	2.76 (≈ 6.86 µM)	–
COC(=O)c1ccc(COc2cccc3c2CCN(Cc2ccc(Cl)cc2)C3=O)o1	> 12.8	0.772 (≈ 1.81 µM)	4.61	> 12.8	4.84 (≈ 11.4 µM)	0	12.5	100	20	3.19 (≈ 7.49 µM)	–
CCCCc1ccc(NC(=O)CSc2nccn2-c2ccccc2)cc1	> 11	> 11.7	4.31	> 11	> 11	0	25	100	0	3.22 (≈ 8.81 µM)	–
O=C(O)CCC(=O)Nc1ccc(Br)cc1	> 8.16	> 8.16	6.6	> 8.16	> 8.16	0	0	100	0	> 8.16	–
COc1cccc(C(=O)Nc2nnc(SCc3ccc(Br)cc3)s2)c1	> 13.1	> 13.1	1.77	> 13.1	> 13.1	0	33.33	100	0	> 13.1	–
COc1ccc(C(=O)Nc2nnc(SCC(=O)Nc3cc(C(F)(F)F)ccc3Cl)s2)cc1OC	> 16	> 16	5.95	> 16	> 16	0	0	100	26.67	> 16	–
O=C(Nc1nc(-c2ccccn2)cs1)c1ccc2c(c1)CCCC2	> 10.1	> 10.1	1.91	> 10.1	9.24 (≈ 27.5 µM)	12.5	50	100	60	> 10.1	–
O=C(CCS(=O)(=O)c1ccccc1)N(CCCN1CCOCC1)c1nc2ccccc2s1	2.88 (≈ 6.09 µM)	4.9 (≈ 10.3 µM)	6.05	5.81 (≈ 12.3 µM)	> 15.3	0	60	100	9.31	8.52 (≈ 18 µM)	–
COc1cccc2sc(Nc3sc4c(c3C(N)=O)CCCC4)nc12	3.58 (≈ 9.95 µM)	0.947 (≈ 2.63 µM)	4.51	4.55 (≈ 12.7 µM)	4.55 (≈ 12.7 µM)	12.5	50	100	–	3 (≈ 8.35 µM)	–
O=C(Cc1cc(-c2ccc(Cl)cc2)on1)Nc1cccnc1	1.19 (≈ 3.8 µM)	> 9.41	1.77	> 9.41	> 9.41	0	0	100	–	2.25 (≈ 7.18 µM)	75
COc1cccc(C(=O)Nc2nnc(-c3ccc4c(c3)CCCC4)o2)c1	> 10.5	> 11.2	2.18	3.31 (≈ 9.49 µM)	> 10.5	25	50	100	–	> 10.5	–
CC(=O)Nc1ccc2nc(Nc3nc4ccc(C(C)C)cc4s3)sc2c1	> 11.5	4.49 (≈ 11.7 µM)	5.09	4.12 (≈ 10.8 µM)	2.19 (≈ 5.72 µM)	0	25	100	–	2.37 (≈ 6.2 µM)	–
O=C(Nc1nnc(-c2ccc3c(c2)CCCC3)o1)c1cc(Cl)sc1Cl	> 11.8	3.79 (≈ 9.63 µM)	4.49	6.13 (≈ 15.5 µM)	> 11.8	0	50	100	–	3.88 (≈ 9.83 µM)	–
CC1CCc2c(sc(Nc3nc4c(F)cccc4s3)c2C(N)=O)C1 (stereo not given)	> 10.8	2.31 (≈ 6.39 µM)	4.99	3.51 (≈ 9.71 µM)	2.69 (≈ 7.46 µM)	0	25	100	–	4.66 (≈ 12.9 µM)	–
